Assay [1] in a line: SK-BR-3 cell growth inhibitors, pilot screen, 24 h, human (AID 572).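 Also: compound exposure lasted between 18 and 24 h rather than exactly 24 h; 100% = carrier-treated control wells.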 The conditions noted are these: SK-BR-3 viability, CellTiter-Glo luminescence, at 10 µM, stronger effect = lower value. On the technique in general: ATP-based viability assays read luminescence as a measure of living cells.
Assay [2] can be described thus: HUVEC growth inhibition – cell-based, human, primary screen (AID 575;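 active = viability at or below 30% in both replicate assays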;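 also: 100% = median of untreated cell wells with 0.1% DMSO on each plate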). The conditions noted are these: HUVEC proliferation, CellTiter-Glo luminescence, 72 h; at 10 µM; stronger effect = lower value. In a few lines:
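Test system – primary HUVEC, no more than 12 passages · Dosing – one dose, 10 µM final, 0.1% DMSO · Times – 72 h treatment at 37 °C · Measured by – ATP-based CellTiter-Glo luminescent read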

The nature of assay [3]: growth inhibitors of H69AR lung tumor, primary screen, human, duplicate replicates (AID 580;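 active = viability at or under a set limit in both replicates, limit being median viability minus 3 SD, cut at about 48% in these data, passing the limit was not always enough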;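 also: 100% = mean luminescence of untreated wells and 0% = no signal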). The conditions noted are these: H69AR lung tumor cells viability, ATP luminescence, 72 h; at 10 µM; stronger effect = lower value.
Assay [4] is described as follows: reversal of MRP1-mediated doxorubicin resistance, pilot screen, H69AR cells, doxorubicin co-treatment (AID 601;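 active = viability loss from added drug above about 55%, and viability with drug at most 40%, in both replicates, limit read from the data, passing the limit was not always enough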). Conditions: CellTiter-Glo, 72 h, at 10 µM; for differential viability (reversal): stronger effect = higher value.
Assay [5] is described as follows: 384-well plate pilot, post-Golgi transport modulator project, inhibition of yeast transport mutant growth (AID 636; in the data active = inhibition above about 31%). Conditions: absorbance 615 nm, about 18 h, stronger effect = higher value.
A short description of assay [6]: growth suppression of yeast trafficking mutant, preliminary HTS, modulators of trafficking downstream of Golgi apparatus project, 1536-format plate, OD 615 nm (AID 637; in the data active = inhibition above about 30%). The conditions noted are these: yeast transport mutant growth, absorbance 615 nm, 18 h; stronger effect = higher value.
Setting [7] is: H69AR cells + 2 uM doxorubicin, measured here: viability with 2 uM doxorubicin, stronger effect = lower value.
[8] abbreviates: H69AR cells, compound alone cytotoxicity.

Calls of active or inactive are those of the source.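 The calls were made as follows, unless noted: active = viability at or below 10% of carrier control in both of two separate runs; inconclusive = viability at or below 10% in only one of the two runs; inactive = the rest.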

For `Cc1ccc2c(C(=O)CN3CCSCC3)c(C)[nH]c2c1`, the viability – broadly, a read-out of living cells in per cent, often relative to untreated cells – was 120% (inactive) in assay [1]; 91.8% (inactive) in assay [2]; 74.2% (inactive) in assay [3]; 75% in assay [4] (setting [7]); 74.2% in assay [4] (setting [8]). Further, the differential viability (reversal) in assay [4] (H69AR cells + 2 uM doxorubicin) was -0.745% (inactive). Moreover, the inhibition (as a rule, the change of the read-out against control, counted positive when it falls) was -3.07% (inactive) in assay [5] and -3.82% (inactive) in assay [6].
Regarding `Nc1cc(N)nc(SCc2ccccc2)n1`, the viability in assay [1] was 94% (inactive); in assay [2] it was 90.8% (inactive); in assay [3] it was 85.6% (inactive); in assay [4] (setting [7]) it was 92.4%; in assay [4] (setting [8]), 85.6%. Also, the differential viability (reversal) in assay [4] (H69AR cells + 2 uM doxorubicin) is -6.86% (inactive). In addition, the inhibition in assay [5] is -0.68% (inactive); in assay [6], 9.27% (inactive).
Regarding `FC(F)(F)c1ccc(Sc2nnc(-c3cccs3)n2CC2CCCO2)nc1` (centres undefined), the viability in assay [1] was 68% (inactive); in assay [2], 104% (inactive); in assay [3], 94.5% (inactive); in assay [4] (setting [7]), 88.4%; in assay [4] (setting [8]) it was 94.5%. The differential viability (reversal) in assay [4] (H69AR cells + 2 uM doxorubicin) is 6.06% (inactive). Moreover, the inhibition in assay [5] was -8.22% (inactive); in assay [6], 2% (inactive).
Take `Cc1ccc2[nH]c3c(=O)n(CCCN4CCN(C)CC4)cnc3c2c1`: the viability in assay [1] is 115% (inactive); in assay [2], 99.9% (inactive); in assay [3], 95.5% (inactive); in assay [4] (setting [7]), 93.2%; in assay [4] (setting [8]), 95.5%. In assay [4] (H69AR cells + 2 uM doxorubicin), the differential viability (reversal) was 2.28% (inactive). Also, the inhibition in assay [5] is -4.67% (inactive); in assay [6], 0% (inactive).
For `CCCn1nnc(NCc2ccc(OCc3cccs3)c(OC)c2)n1`, the viability in assay [1] is 88% (inactive); in assay [2], 106% (inactive); in assay [3], 96.5% (inactive); in assay [4] (setting [7]), 95.5%; in assay [4] (setting [8]), 96.5%. For the same molecule, the differential viability (reversal) in assay [4] (H69AR cells + 2 uM doxorubicin) was 1.02% (inactive). Besides, the inhibition in assay [5] was -6.44% (inactive); in assay [6] it was 2.36% (inactive).
Consider `O=C(NCc1ccco1)c1cc2sccc2n1Cc1ccccc1`, for which the viability in assay [1] was 131% (inactive); in assay [2], 97.3% (inactive); in assay [3], 71.2% (inactive); in assay [4] (setting [7]), 89.7%; in assay [4] (setting [8]), 71.2%. Moreover, the differential viability (reversal) in assay [4] (H69AR cells + 2 uM doxorubicin) is -18.5% (inactive). The inhibition is 3.01% (inactive) in assay [5] and 14.2% (inactive) in assay [6].
As for `O=C(O)Cc1ccc(-c2ccccc2)cc1`, the viability in assay [1] is 112% (inactive); in assay [2], 84.3% (inactive); in assay [3], 85.7% (inactive); in assay [4] (setting [7]), 86.4%; in assay [4] (setting [8]) it was 85.7%. For the same molecule, in assay [4] (H69AR cells + 2 uM doxorubicin), the differential viability (reversal) is -0.76% (inactive). The inhibition in assay [5] is -2.21% (inactive); in assay [6] it was 5.33% (inactive).
`O=C(NCc1nc2ccccc2[nH]1)c1ccc(Cl)c(S(=O)(=O)N2CCCC2)c1`: the viability in assay [1] was 99% (inactive); in assay [2], 79.2% (inactive); in assay [3], 96.8% (inactive); in assay [4] (setting [7]) it was 101%; in assay [4] (setting [8]) it was 96.8%. For the same molecule, the differential viability (reversal) in assay [4] (H69AR cells + 2 uM doxorubicin) was -3.96% (inactive). Moreover, the inhibition is 0.55% (inactive) in assay [5] and -4.35% (inactive) in assay [6].
As for `CCn1c(SCC(=O)Nc2ccc3c(c2)OCO3)nnc1-c1cnccn1`, the viability in assay [1] is 89% (inactive); in assay [2], 93.1% (inactive); in assay [3] it was 95.4% (inactive); in assay [4] (setting [7]), 89.7%; in assay [4] (setting [8]), 95.4%. Moreover, in assay [4] (H69AR cells + 2 uM doxorubicin), the differential viability (reversal) is 5.74% (inactive). The figures for the inhibition in assay [5] and in assay [6] were -5.62% (inactive) and -0.73% (inactive), respectively.
As for `Cc1cc2c(c(=O)n1C)C(Cc1ccccc1)C(C#N)=C(N)O2` (centres undefined), the viability in assay [1] is 95% (inactive); in assay [2], 109% (inactive); in assay [3], 95.1% (inactive); in assay [4] (setting [7]), 85.6%; in assay [4] (setting [8]), 95.1%. In assay [4] (H69AR cells + 2 uM doxorubicin), the differential viability (reversal) is 9.48% (inactive). In addition, the inhibition is -5.54% (inactive) in assay [5] and 2.55% (inactive) in assay [6].
As to `COc1cccc(NC(=O)C2C3C=CC4(O3)C2C(=O)N(C(C)C)C4C(=O)NC2CCCCC2C)c1` (centres undefined), the viability in assay [1] is 111% (inactive); in assay [2], 105% (inactive); in assay [3], 96.9% (inactive); in assay [4] (setting [7]), 88.1%; in assay [4] (setting [8]), 96.9%. For the same molecule, in assay [4] (H69AR cells + 2 uM doxorubicin), the differential viability (reversal) is 8.79% (inactive). The inhibition in assay [5] was 0.26% (inactive); in assay [6], -4.92% (inactive).
`COc1cc(C(=O)OC(C)CN2CCCC2)cc(OC)c1OC` (centres undefined): the viability in assay [1] is 99% (inactive); in assay [2], 98.1% (inactive); in assay [3], 108% (inactive); in assay [4] (setting [7]), 97%; in assay [4] (setting [8]) it was 108%. Besides, the differential viability (reversal) in assay [4] (H69AR cells + 2 uM doxorubicin) is 11.5% (inactive). The inhibition is -3.65% (inactive) in assay [5] and 0.55% (inactive) in assay [6].
As to `O=c1[nH]c(NCc2ccccc2)nc2c1CCCC2`, the viability in assay [1] was 87% (inactive); in assay [2], 115% (inactive); in assay [3] it was 104% (inactive); in assay [4] (setting [7]) it was 96.5%; in assay [4] (setting [8]), 104%. Besides, the differential viability (reversal) in assay [4] (H69AR cells + 2 uM doxorubicin) is 7.85% (inactive). Also, the results for the inhibition in assay [5] and in assay [6] were -4.19% (inactive) and -10% (inactive), respectively.
